Screening data deposited in PubChem by The Scripps Research Institute Molecular Screening Center.
In the library only some 2.9% were active in any assay of this set; here they are far more common.
CHO-K1 Ca antag – nonselective inhibitor or artifact in parental CHO-K1 cells; ATP-induced calcium, Fluo-8 fluorescence; inhibition, % at 3 µM; actives 0.6% (n = 360,000);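 active = inhibition above a per-plate cutoff, the plate's mean sample inhibition plus 3 SD, cut at about 24% in these data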;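 note: 0% = DMSO plus EC80 ATP and 100% = DMSO alone without ATP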
OX1R antag-1 – OX1R (HCRTR1) antagonists, primary screen, fluorescence, CHO/OX1R cells, Fluo-8 calcium, orexin A | Fluo-8 calcium fluorescence | inhibition, % at 5 µM | actives 0.43% (n = 330,000);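 active = inhibition above its plate's threshold, mean inhibition of all tested compounds on the plate plus 3 SD, cut at about 37% in these data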;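 note: 0% = orexin A challenge wells and 100% = SB-334867-A antagonist wells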
Target sequence (O43613 whole entry, looked up): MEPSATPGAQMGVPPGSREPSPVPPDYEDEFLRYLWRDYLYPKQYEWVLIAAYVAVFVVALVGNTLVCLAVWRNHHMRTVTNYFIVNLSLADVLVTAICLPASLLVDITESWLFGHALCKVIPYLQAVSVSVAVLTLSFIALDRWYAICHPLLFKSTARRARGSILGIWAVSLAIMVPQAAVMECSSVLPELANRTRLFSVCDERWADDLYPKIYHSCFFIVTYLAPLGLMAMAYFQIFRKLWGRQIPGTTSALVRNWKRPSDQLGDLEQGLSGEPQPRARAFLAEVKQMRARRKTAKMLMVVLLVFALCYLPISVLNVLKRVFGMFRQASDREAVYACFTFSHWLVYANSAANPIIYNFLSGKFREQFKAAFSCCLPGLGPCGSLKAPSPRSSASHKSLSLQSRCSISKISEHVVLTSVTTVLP
M1 PAM parental – nonselective calcium activators in parental CHO-K1 cells, primary screen, counter-screen for M1 PAM project, cell-based, Fluo-8 calcium fluorescence, full deck, 1536-well; ATP EC20; 0% at ATP EC20, 100% at ATP max; activation, % at 3 µM; actives 0.02% (n = 360,000); AID 602247, 2012;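 active = activation above the run cutoff, the mean activation of all test compounds plus 3 SD, cut at about 40% in these data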;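 note: peak over basal fluorescence ratio in a 140 s read after ATP addition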
OX1R antag-2 – antagonists of human orexin 1 receptor (OX1R) | actives 1.8% (n = 330,000) | OX1R-expressing cells, FRET antagonist read-out | inhibition, % at 6.6 µM | Orexin/Hypocretin receptor type 1 (Homo sapiens), O43613; in the data active = inhibition mostly above about 38%, no sharp cut-off; inactive = mostly below about 40%;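 note: 0% = agonist challenge alone and 100% = reference antagonist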
CHO-K1 Ca ag – counter-screen for M1 agonists: effect in parental CHO-K1 cells | activation, % at 3 µM | Fluo-8 calcium fluorescence; scaled to maximal ATP response, vehicle zero | actives 0.48% (n = 360,000); in the data active = activation above about 15%;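 note: untransfected CHO-K1 host cells lacking M1 receptor as counterscreen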
CHO parental Ca – ATP-evoked calcium signal inhibitors, parental CHO, primary screen, counter-screen for OX1R antagonist project, cell-based, fluorescence, Fluo-8 calcium dye | inhibition, % at 5.6 µM | actives 0.63% (n = 330,000) | parental CHO-K1, ATP-induced calcium, Fluo-8 fluorescence | AID 463079, 2010;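 active = inhibition above that plate's mean sample inhibition plus 3 SD, cut at about 26% in these data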;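 note: 0% = ATP-challenged DMSO wells and 100% = DMSO wells without ATP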
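Assay system – parental CHO cells · Reagent – ATP stimulus · Detection – intracellular calcium via Fluo-8 no-wash fluorescent dye · Evaluation – percent inhibition of ATP-evoked calcium rise, normalized to controls · Controls – ATP wells versus no-ATP DMSO wells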
* = called active by the depositor.

For CCOC(=O)Cc1csc(NC(=O)Nc2ccc(Cl)cc2)n1 the results were CHO-K1 Ca antag 16, OX1R antag-1 7, M1 PAM parental -24, OX1R antag-2 11, CHO-K1 Ca ag 18* and CHO parental Ca 25.
`COc1ccc(Nc2ncnc3ccc([N+](=O)[O-])cc23)c(OC)c1` gave CHO-K1 Ca antag 1, OX1R antag-1 -8, M1 PAM parental -20, OX1R antag-2 66*, CHO-K1 Ca ag 0 and CHO parental Ca -5.
Brc1ccc(C2=CC(c3cccs3)n3ncnc3N2)cc1 (centres undefined) was read as CHO-K1 Ca antag 2, OX1R antag-1 33, M1 PAM parental -10, OX1R antag-2 31, CHO-K1 Ca ag 33* and CHO parental Ca 41*.
For CCOc1ccc(CCNC(=O)CS(=O)Cc2nc(-c3ccccc3C)oc2C)cc1OCC (centres undefined) the results were CHO-K1 Ca antag -4, OX1R antag-1 16, M1 PAM parental 11, OX1R antag-2 57*, CHO-K1 Ca ag 0 and CHO parental Ca -25.
Screening Cc1ccc(C)c(C(=O)COC(=O)c2ccc(C)c(S(=O)(=O)N3CCOCC3)c2)c1 returned CHO-K1 Ca antag -11, OX1R antag-1 15, M1 PAM parental 15, OX1R antag-2 6, CHO-K1 Ca ag 1 and CHO parental Ca 8.
For CCN(CC)C(=O)C(Oc1ccc(S(=O)(=O)N2CCCC2)cc1[N+](=O)[O-])c1ccccc1 (centres undefined) the results were CHO-K1 Ca antag 11, OX1R antag-1 6, M1 PAM parental -7, OX1R antag-2 63*, CHO-K1 Ca ag 1 and CHO parental Ca 0.
COC(=O)c1sccc1NC(=O)c1ccc(C)s1 was read as CHO-K1 Ca antag -2, OX1R antag-1 -4, M1 PAM parental 9, OX1R antag-2 56*, CHO-K1 Ca ag 0 and CHO parental Ca -31.
Screening Cc1ccc(C(=O)N2CCc3ccccc32)o1 returned CHO-K1 Ca antag -7, OX1R antag-1 -2, M1 PAM parental 17, OX1R antag-2 21, CHO-K1 Ca ag -1 and CHO parental Ca -8.
CCN1C(=O)/C(=C/c2ccc(OCc3ccc(C(=O)O)cc3)c(Cl)c2)NC1=S was read as CHO-K1 Ca antag 29*, OX1R antag-1 -10, M1 PAM parental 6, OX1R antag-2 -11, CHO-K1 Ca ag 16* and CHO parental Ca 3.
Screening CCN(CC)S(=O)(=O)c1ccc2oc(SCc3ccc(F)cc3)nc2c1 returned CHO-K1 Ca antag 3, OX1R antag-1 20, M1 PAM parental 7, OX1R antag-2 29, CHO-K1 Ca ag 1 and CHO parental Ca 40*.
Screening Cc1ccc2[nH]c(=O)c(CN(C(=O)c3cccc([N+](=O)[O-])c3)C(C)C)cc2c1 returned CHO-K1 Ca antag -10, OX1R antag-1 5, M1 PAM parental -8, OX1R antag-2 51*, CHO-K1 Ca ag 0 and CHO parental Ca -16.
COc1cc(NC(=O)c2ccc(Cl)cc2)c2ncccc2c1 was read as CHO-K1 Ca antag -13, M1 PAM parental -4 and CHO-K1 Ca ag 0.
O=C(Cc1ccsc1)NNC(=O)c1cccc(Cl)c1 was read as CHO-K1 Ca antag 0, OX1R antag-1 -11, M1 PAM parental 11, OX1R antag-2 13, CHO-K1 Ca ag 0 and CHO parental Ca -1.
Screening O=C(c1cc([N+](=O)[O-])ccc1Cl)N1c2ccccc2Sc2ccccc21 returned CHO-K1 Ca antag -16, OX1R antag-1 -27, M1 PAM parental 18, OX1R antag-2 27, CHO-K1 Ca ag 0 and CHO parental Ca -27.
COCCOc1ccc(C(F)(F)F)cc1NC(=O)c1ccc(C)cc1 was read as CHO-K1 Ca antag 13, OX1R antag-1 -16, M1 PAM parental -10, OX1R antag-2 12, CHO-K1 Ca ag 0 and CHO parental Ca 39*.
`Cc1cc(C)nc(/N=C(\N)Nc2ccc(S(N)(=O)=O)cc2)n1` gave CHO-K1 Ca antag -15, OX1R antag-1 4, M1 PAM parental 20, OX1R antag-2 2, CHO-K1 Ca ag 2 and CHO parental Ca -9.
Screening Nc1nc(-c2ccccc2)nc(-c2ccccc2O)n1 returned CHO-K1 Ca antag -16, OX1R antag-1 7, M1 PAM parental 9, OX1R antag-2 52*, CHO-K1 Ca ag 0 and CHO parental Ca -9.
COC(=O)c1cc(C(=O)NNC(=O)c2ccc3c(c2)OCO3)cc([N+](=O)[O-])c1 was read as CHO-K1 Ca antag -9, OX1R antag-1 -22, M1 PAM parental -2, OX1R antag-2 54*, CHO-K1 Ca ag 1 and CHO parental Ca -11.
Screening CN(CC(=O)NCc1ccccc1)CC(=O)Nc1ccc(Cl)c(C(F)(F)F)c1 returned CHO-K1 Ca antag -7, OX1R antag-1 6, M1 PAM parental 13, OX1R antag-2 12, CHO-K1 Ca ag 13 and CHO parental Ca -4.
Screening O=C(CSc1ccc2ccccc2n1)c1ccc2c(c1)OCO2 returned CHO-K1 Ca antag 28*, OX1R antag-1 -15, M1 PAM parental -8, OX1R antag-2 31, CHO-K1 Ca ag -1 and CHO parental Ca -11.
For O=c1[nH]c(=O)n(C2OC(CO)C(O)C2O)cc1N1CCOCC1 (centres undefined) the results were CHO-K1 Ca antag -15, M1 PAM parental 10 and CHO-K1 Ca ag 1.
`COC(=O)c1cc(=O)nc(NN=Cc2ccc(OC)cc2)s1` gave CHO-K1 Ca antag 24*, M1 PAM parental -9 and CHO-K1 Ca ag 0.
Screening COc1cccc(-c2cc(C(=O)Nc3cc(OC)c(OC)c(OC)c3)no2)c1 returned CHO-K1 Ca antag -25, OX1R antag-1 -3, M1 PAM parental 13, OX1R antag-2 41*, CHO-K1 Ca ag 5 and CHO parental Ca -12.
`CC(C)C(C)N(Cc1cccc(C(=O)O)c1)C(=O)c1ccc2ccccc2n1` (centres undefined) gave CHO-K1 Ca antag -10, OX1R antag-1 2, M1 PAM parental 24, OX1R antag-2 12, CHO-K1 Ca ag 0 and CHO parental Ca 0.
`CCOC(=O)c1ccc(NC(=S)NCCc2ccccc2)cc1` gave CHO-K1 Ca antag 19, OX1R antag-1 39, M1 PAM parental 4, OX1R antag-2 32, CHO-K1 Ca ag 9 and CHO parental Ca 60*.
For CCc1cccc(NC(=O)C2CCCN(S(=O)(=O)c3cccs3)C2)c1 (centres undefined) the results were CHO-K1 Ca antag 5, OX1R antag-1 6, M1 PAM parental -18, OX1R antag-2 52*, CHO-K1 Ca ag 2 and CHO parental Ca -25.
COc1ccc2cc3cc(C(=O)NCc4ccccn4)oc3nc2c1 was read as CHO-K1 Ca antag -3, OX1R antag-1 -16, M1 PAM parental 12, OX1R antag-2 61*, CHO-K1 Ca ag 1 and CHO parental Ca -31.
For Cc1c(C(=O)NCc2ccc(F)cc2)oc2ccc(S(=O)(=O)N3CCOCC3)cc12 the results were CHO-K1 Ca antag -7, OX1R antag-1 -15, M1 PAM parental -24, OX1R antag-2 12, CHO-K1 Ca ag 8 and CHO parental Ca -21.
